# Reference: ChEMBL document CHEMBL1122231, “Synthesis, benzodiazepine receptor binding, and anticonvulsant activity of 2,3-dihydro-3-oxo-5H-pyrido[3,4-b][1,4]benzothiazine-4-carbonitriles” (J Med Chem, 1983)
# Columns and labels:
# Mus musculus [1] = test: Inhibition of pentylenetetrazole (PTZ) induced convulsions in mice at 4 mg/kg after 30 min; 0/10; assay type: functional
# Mus musculus [2] = test: Inhibition of pentylenetetrazole (PTZ) induced convulsions in mice at 10 mg/kg after 60 min; 0/10; assay type: functional
# Mus musculus [3] = test: Inhibition of pentylenetetrazole (PTZ) induced convulsions in mice at 64 mg/kg after 30 min; 5/10; assay type: functional
# [4] = target: GABA-A receptor; anion channel; test: Inhibition of binding of tritiated 3[H]diazepam radioligand to rat brain homogenates; assay type: tissue-based
# How it was run: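 Rat brain membranes incubated with [3H]diazepam (final 4 μM) and six to eight concentrations of test drug, 30 °C for 10 min, then 4 °C for 20 min. Reactions were stopped by vacuum filtration through glass-fiber filters. Nonspecific binding was defined with 4 μM unlabeled diazepam. IC50 is the concentration giving 50% inhibition of [3H]diazepam binding to membranes.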
# Mus musculus [5] = test: Inhibition of pentylenetetrazole (PTZ) induced convulsions in mice at 100 mg/kg after 60 min; 2/10; assay type: functional
# Mus musculus [6] = test: Inhibition of pentylenetetrazole (PTZ) induced convulsions in mice at 64 mg/kg after 60 min; 0/10; assay type: functional
# Mus musculus [7] = test: Inhibition of pentylenetetrazole (PTZ) induced convulsions in mice at 64 mg/kg after 30 min; 0/10; assay type: functional
# Mus musculus [8] = test: Inhibition of pentylenetetrazole (PTZ) induced convulsions in mice at 64 mg/kg after 30 min; 2/10; assay type: functional
# Mus musculus [9] = test: Inhibition of pentylenetetrazole (PTZ) induced convulsions in mice at 4 mg/kg after 30 min; 1/10; assay type: functional
# Mus musculus [10] = test: Inhibition of pentylenetetrazole (PTZ) induced convulsions in mice at 10 mg/kg after 60 min; assay type: functional; settings: 1 h
# Mus musculus [11] = test: Inhibition of pentylenetetrazole (PTZ) induced convulsions in mice at 10 mg/kg after 60 min; 3/10; assay type: functional
# Mus musculus [12] = test: Inhibition of pentylenetetrazole (PTZ) induced convulsions in mice at 100 mg/kg after 60 min; 8/10; assay type: functional
# Mus musculus [13] = test: Inhibition of pentylenetetrazole (PTZ) induced convulsions in mice at 100 mg/kg after 60 min; 6/10; assay type: functional
# Mus musculus [14] = test: Inhibition of pentylenetetrazole (PTZ) induced convulsions in mice at 64 mg/kg after 30 min; 1/10; assay type: functional
# Mus musculus [15] = test: Inhibition of pentylenetetrazole (PTZ) induced convulsions in mice at 10 mg/kg after 60 min; 1/10; assay type: functional
# Mus musculus [16] = test: Inhibition of pentylenetetrazole (PTZ) induced convulsions in mice at 64 mg/kg after 60 min; 2/10; assay type: functional
# Mus musculus [17] = test: Inhibition of pentylenetetrazole (PTZ) induced convulsions in mice at 64 mg/kg after 60 min; 10/10; assay type: functional
# Mus musculus [18] = test: Inhibition of pentylenetetrazole (PTZ) induced convulsions in mice at 4 mg/kg after 30 min; assay type: functional; settings: 0.5 h
# Mus musculus [19] = test: Inhibition of pentylenetetrazole (PTZ) induced convulsions in mice at 64 mg/kg after 60 min; 1/10; assay type: functional
# Mus musculus [20] = test: Inhibition of pentylenetetrazole (PTZ) induced convulsions in mice at 64 mg/kg after 30 min; 4/10; assay type: functional
# Mus musculus [21] = test: Minimum effective dose after intraperitoneal administration; assay type: functional; settings: ip, read-out: MED
# Mus musculus [22] = test: Inhibition of pentylenetetrazole (PTZ) induced convulsions in mice at 64 mg/kg after 60 min; 7/10; assay type: functional
# Mus musculus [23] = test: Inhibition of pentylenetetrazole (PTZ) induced convulsions in mice at 4 mg/kg after 30 min; 2/10; assay type: functional
compound,measurement,setting,value
N#Cc1c(O)ncc2c1Nc1ccc(Br)cc1S2,No. of mice protected,Mus musculus [1],0
same,No. of mice protected,Mus musculus [2],0
same,No. of mice protected,Mus musculus [3],5
same,IC50,[4],8000 nM
same,No. of mice protected,Mus musculus [5],2
N#Cc1c(O)ncc2c1Nc1ccc(Cl)cc1S2,IC50,[4],320 nM
same,No. of mice protected,Mus musculus [5],2
CN1c2ccccc2Sc2cnc(O)c(C#N)c21,No. of mice protected,Mus musculus [1],0
same,No. of mice protected,Mus musculus [6],0
same,No. of mice protected,Mus musculus [7],0
same,IC50,[4],314 nM
N#Cc1c(O)ncc2c1Nc1cc(Cl)ccc1S2(=O)=O,No. of mice protected,Mus musculus [8],2
same,IC50,[4],7600 nM
same,No. of mice protected,Mus musculus [9],1
N#Cc1c(O)ncc2c1Nc1ccccc1[S+]2[O-] (stereo unspecified),ED50,Mus musculus [10],41 mg/kg
same,No. of mice protected,Mus musculus [11],3
same,No. of mice protected,Mus musculus [12],8
same,IC50,[4],4250 nM
CN1c2ccccc2Sc2cn(C)c(=O)c(C#N)c21,No. of mice protected,Mus musculus [1],0
same,No. of mice protected,Mus musculus [3],5
same,IC50,[4],100000 nM
N#Cc1c(O)ncc2c1Nc1ccc(Cl)cc1S2(=O)=O,No. of mice protected,Mus musculus [3],5
same,IC50,[4],634 nM
same,No. of mice protected,Mus musculus [9],1
N#Cc1c(O)ncc2c1Nc1cc(Cl)ccc1[S+]2[O-] (stereo unspecified),No. of mice protected,Mus musculus [1],0
same,No. of mice protected,Mus musculus [2],0
same,No. of mice protected,Mus musculus [13],6
same,No. of mice protected,Mus musculus [8],2
same,IC50,[4],35000 nM
Cn1cc2c(c(C#N)c1=O)Nc1ccccc1S2,No. of mice protected,Mus musculus [1],0
same,No. of mice protected,Mus musculus [14],1
same,IC50,[4],17000 nM
same,No. of mice protected,Mus musculus [5],2
N#Cc1c(O)ncc2c1Nc1ccc([N+](=O)[O-])cc1S2,No. of mice protected,Mus musculus [1],0
same,No. of mice protected,Mus musculus [15],1
same,IC50,[4],800 nM
same,No. of mice protected,Mus musculus [5],2
N#Cc1c(O)ncc2c1Nc1ccccc1S2(=O)=O,No. of mice protected,Mus musculus [16],2
same,No. of mice protected,Mus musculus [8],2
same,IC50,[4],11000 nM
same,No. of mice protected,Mus musculus [9],1
N#Cc1c(O)ncc2c1Nc1cc(Cl)ccc1S2,ED50,Mus musculus [10],32 mg/kg
same,No. of mice protected,Mus musculus [15],1
same,No. of mice protected,Mus musculus [17],10
same,ED50,Mus musculus [18],26 mg/kg
same,IC50,[4],400 nM
N#Cc1c(O)ncc2c1Nc1ccccc1S2,No. of mice protected,Mus musculus [1],0
same,No. of mice protected,Mus musculus [2],0
same,No. of mice protected,Mus musculus [19],1
same,ED50,Mus musculus [18],62 mg/kg
same,No. of mice protected,Mus musculus [20],4
same,IC50,[4],450 nM
same,minimal effective dose,Mus musculus [21],60 mg/kg
CNC1=Nc2ccc(Cl)cc2C(c2ccccc2)=[N+]([O-])C1 [CHLORDIAZEPOXIDE],ED50,Mus musculus [18],1.25 mg/kg
same,IC50,[4],442 nM
Cc1nc(O)c(C#N)c2c1Sc1ccccc1N2,No. of mice protected,Mus musculus [1],0
same,No. of mice protected,Mus musculus [14],1
same,IC50,[4],1700 nM
same,No. of mice protected,Mus musculus [5],2
COc1cc2c(cc1OC)Sc1cnc(O)c(C#N)c1N2,No. of mice protected,Mus musculus [15],1
same,No. of mice protected,Mus musculus [16],2
same,IC50,[4],100000 nM
N#Cc1c(O)ncc2c1Nc1ccc(N)cc1S2,No. of mice protected,Mus musculus [22],7
same,No. of mice protected,Mus musculus [3],5
same,IC50,[4],910 nM
same,No. of mice protected,Mus musculus [23],2
